Activity calls are given as the source filed them. No cut-off for these calls is given here.
Key:
PRMT5/MEP50 complex [1] = molecular target: T1, PRMT5/MEP50 complex (Homo sapiens, UniProt O14744); experiment: Inhibition of recombinant human N-terminal FLAG-tagged PRMT5 (2 to end residues) /human N-terminal His-tagged MEP50 (2 to end residues) expressed in HEK293F cells pretreated for 15 mins followed by substrate and [3H]-SAM addition measured after 60 mins by scintillation proximity assay; format: cell-based
Procedure, shortened: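 PRMT5 enzymatic inhibition measured by radiometric scintillation proximity assay; IC50 determined.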

[2] = molecular target: Protein arginine N-methyltransferase 1 (Homo sapiens, UniProt Q99873); experiment: Inhibition of PRMT1 (unknown origin) pretreated for 15 mins followed by substrate and [3H]-SAM addition measured after 60 mins by scintillation proximity assay
Procedure, shortened: (§1)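 PRMT1 and PRMT4 enzyme-inhibition assays used to assess selectivity; IC50 values determined for each enzyme.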

[3] = molecular target: T2, Histone-arginine methyltransferase CARM1 (Homo sapiens, UniProt Q86X55); experiment: Inhibition of PRMT4 (unknown origin) pretreated for 15 mins followed by substrate and [3H]-SAM addition measured after 60 mins by scintillation proximity assay; procedure, shortened: as §1
T2 sequence (Q86X55 whole entry): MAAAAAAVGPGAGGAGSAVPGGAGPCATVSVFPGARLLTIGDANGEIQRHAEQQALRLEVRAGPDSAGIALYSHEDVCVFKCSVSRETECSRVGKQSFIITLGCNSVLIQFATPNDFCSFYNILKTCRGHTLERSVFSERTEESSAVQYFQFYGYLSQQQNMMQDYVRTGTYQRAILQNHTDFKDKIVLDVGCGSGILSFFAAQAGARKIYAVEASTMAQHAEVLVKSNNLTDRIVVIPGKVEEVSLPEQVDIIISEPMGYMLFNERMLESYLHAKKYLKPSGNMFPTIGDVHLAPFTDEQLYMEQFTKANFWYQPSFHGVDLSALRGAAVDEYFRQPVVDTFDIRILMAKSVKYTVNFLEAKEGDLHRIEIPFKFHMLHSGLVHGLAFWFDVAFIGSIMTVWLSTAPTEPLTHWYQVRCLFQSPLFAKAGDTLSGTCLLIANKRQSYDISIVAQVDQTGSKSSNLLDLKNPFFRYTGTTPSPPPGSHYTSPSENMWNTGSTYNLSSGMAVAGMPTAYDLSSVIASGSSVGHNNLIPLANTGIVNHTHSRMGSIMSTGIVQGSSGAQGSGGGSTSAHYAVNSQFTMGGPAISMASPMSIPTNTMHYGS

[4] = molecular target: T3, Protein arginine N-methyltransferase 5 (Homo sapiens, UniProt O14744); experiment: (§2) Competitive inhibition of recombinant human N-terminal FLAG-tagged PRMT5 (2 to end residues) /human N-terminal His-tagged MEP50 (2 to end residues) expressed in HEK293F cells pretreated for 15 mins followed by varying peptide substrate and fixed [3H]-SAM addition measured after 60 mins by scintillation proximity assay; format: cell-based
Procedure, shortened: (§3)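 Mode of inhibition: IC50 values determined by radiometric scintillation proximity assay in the presence of various concentrations of peptide substrate and SAM; experiments performed in triplicate.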

MV4-11 = experiment: Antiproliferative activity against human MV4-11 cells after 4 days by cell titer-glo luminescent cell viability assay; settings: MV4-11, 96 h
Pfeiffer = experiment: Antiproliferative activity against human Pfeiffer cells after 4 days by cell titer-glo luminescent cell viability assay; settings: 96 h
SUD4 = experiment: Antiproliferative activity against human SU-DHL4 cells after 4 days by cell titer-glo luminescent cell viability assay; settings: SU-DHL-4, 96 h
KARPAS-422 [5] = experiment: Antiproliferative activity against human KARPAS422 cells after 4 days by cell titer-glo luminescent cell viability assay; settings: KARPAS-422, 96 h
[6] = molecular target: T3, Protein arginine N-methyltransferase 5; experiment: Inhibition of PRMT5 in human KARPAS422 cells assessed as decrease in symmetric arginine dimethylation of SmD3 after 4 days by Western blot analysis; format: cell-based; settings: in the assay text read “after 72 h” for “after 4 days”
Procedure, shortened: (§4)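 KARPAS-422 and SU-DHL-4 cells treated across a concentration range; symmetric arginine dimethylation of SmD3 detected by Western blot with symmetric dimethyl arginine (SDMA) antibody.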

[7] = molecular target: T3, Protein arginine N-methyltransferase 5; experiment: Inhibition of PRMT5 in human SU-DHL4 cells assessed as decrease in symmetric arginine dimethylation of SmD3 after 4 days by Western blot analysis; format: cell-based; settings: in the assay text read “after 72 hrs” for “after 4 days”; procedure, shortened: as §4
KARPAS-422 [8] = experiment: Induction of apoptosis in human KARPAS422 cells assessed as viable cells at 4 uM after 48 hrs by AnnexinV-FITC staining-based flow cytometric analysis (reference value: 91.3%); format: functional; settings: KARPAS-422, 48 h, read-out: Activity
KARPAS-422 [9] = experiment: Induction of apoptosis in human KARPAS422 cells assessed as apoptotic cells at 4 uM after 48 hrs by AnnexinV-FITC staining-based flow cytometric analysis (reference value: 4.08%); format: functional
KARPAS-422 [10] = experiment: Induction of apoptosis in human KARPAS422 cells assessed as necrotic cells at 4 uM after 48 hrs by AnnexinV-FITC staining-based flow cytometric analysis (reference value: 3.20%); format: functional
KARPAS-422 [11] = experiment: Induction of apoptosis in human KARPAS422 cells assessed as viable cells at 8 uM after 48 hrs by AnnexinV-FITC staining-based flow cytometric analysis (reference value: 91.3%); format: functional; settings: KARPAS-422, 48 h, read-out: Activity
KARPAS-422 [12] = experiment: Induction of apoptosis in human KARPAS422 cells assessed as apoptotic cells at 8 uM after 48 hrs by AnnexinV-FITC staining-based flow cytometric analysis (reference value: 4.08%); format: functional
KARPAS-422 [13] = experiment: Induction of apoptosis in human KARPAS422 cells assessed as necrotic cells at 8 uM after 48 hrs by AnnexinV-FITC staining-based flow cytometric analysis (reference value: 3.20%); format: functional
KARPAS-422 [14] = experiment: Induction of apoptosis in human KARPAS422 cells assessed as viable cells at 16 uM after 48 hrs by AnnexinV-FITC staining-based flow cytometric analysis (reference value: 91.3%); format: functional; settings: KARPAS-422, 48 h, read-out: Activity
KARPAS-422 [15] = experiment: Induction of apoptosis in human KARPAS422 cells assessed as apoptotic cells at 16 uM after 48 hrs by AnnexinV-FITC staining-based flow cytometric analysis (reference value: 4.08%); format: functional
KARPAS-422 [16] = experiment: Induction of apoptosis in human KARPAS422 cells assessed as necrotic cells at 16 uM after 48 hrs by AnnexinV-FITC staining-based flow cytometric analysis (reference value: 3.20%); format: functional
KARPAS-422 [17] = experiment: Cell cycle arrest in human KARPAS422 cells assessed as accumulation of cells at G1 phase at 4 uM after 48 hrs by propidium iodide staining-based flow cytometric analysis (reference value: 39.56%); format: functional
KARPAS-422 [18] = experiment: Cell cycle arrest in human KARPAS422 cells assessed as accumulation of cells at G1 phase at 8 uM after 48 hrs by propidium iodide staining-based flow cytometric analysis (reference value: 39.56%); format: functional
KARPAS-422 [19] = experiment: Cell cycle arrest in human KARPAS422 cells assessed as accumulation of cells at G1 phase at 16 uM after 48 hrs by propidium iodide staining-based flow cytometric analysis (reference value: 39.56%); format: functional
KARPAS-422 [20] = experiment: Cell cycle arrest in human KARPAS422 cells assessed as accumulation of cells at G1 phase after 48 hrs by propidium iodide staining-based flow cytometric analysis; format: functional
KARPAS-422 [21] = experiment: Induction of apoptosis in human KARPAS422 cells after 48 hrs by AnnexinV-FITC staining-based flow cytometric analysis; format: functional, cell-based
PRMT5/MEP50 complex [22] = molecular target: T1, PRMT5/MEP50 complex; experiment: Binding affinity to PRMT5 (unknown origin)/MEP50 (unknown origin) by SPR assay; format: protein-complex assay
Procedure, shortened: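 Direct binding to PRMT5 measured by surface plasmon resonance; equilibrium dissociation constant (KD) derived.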

[23] = molecular target: T3, Protein arginine N-methyltransferase 5; experiment: as §2, with “Non-competitive” for “Competitive”, “fixed” for “varying”, “varying” for “fixed”; format: cell-based; procedure, shortened: as §3
KARPAS-422 [24] = experiment: Cell cycle arrest in human KARPAS422 cells assessed as accumulation of cells at S phase at 4 uM after 48 hrs by propidium iodide staining-based flow cytometric analysis (reference value: 47.8%); format: functional
KARPAS-422 [25] = experiment: Cell cycle arrest in human KARPAS422 cells assessed as accumulation of cells at S phase at 8 uM after 48 hrs by propidium iodide staining-based flow cytometric analysis (reference value: 47.8%); format: functional
KARPAS-422 [26] = experiment: Cell cycle arrest in human KARPAS422 cells assessed as accumulation of cells at S phase at 16 uM after 48 hrs by propidium iodide staining-based flow cytometric analysis (reference value: 47.8%); format: functional
KARPAS-422 [27] = experiment: Cell cycle arrest in human KARPAS422 cells assessed as accumulation of cells at G2/M phase at 4 uM after 48 hrs by propidium iodide staining-based flow cytometric analysis (reference value: 12.64%); format: functional
KARPAS-422 [28] = experiment: Cell cycle arrest in human KARPAS422 cells assessed as accumulation of cells at G2/M phase at 8 uM after 48 hrs by propidium iodide staining-based flow cytometric analysis (reference value: 12.64%); format: functional
KARPAS-422 [29] = experiment: Cell cycle arrest in human KARPAS422 cells assessed as accumulation of cells at G2/M phase at 16 uM after 48 hrs by propidium iodide staining-based flow cytometric analysis (reference value: 12.64%); format: functional
[30] = molecular target: T3, Protein arginine N-methyltransferase 5; experiment: Inhibition of full-length N-terminal FLAG-tagged PRMT5 (unknown origin) (1 to 637 residues) expressed in baculovirus infected Sf9 insect cells using histone H4 as peptide after 5 hrs in presence of [H3]AdoMet by scintillation proximity assay

T3 sequence (O14744 whole entry): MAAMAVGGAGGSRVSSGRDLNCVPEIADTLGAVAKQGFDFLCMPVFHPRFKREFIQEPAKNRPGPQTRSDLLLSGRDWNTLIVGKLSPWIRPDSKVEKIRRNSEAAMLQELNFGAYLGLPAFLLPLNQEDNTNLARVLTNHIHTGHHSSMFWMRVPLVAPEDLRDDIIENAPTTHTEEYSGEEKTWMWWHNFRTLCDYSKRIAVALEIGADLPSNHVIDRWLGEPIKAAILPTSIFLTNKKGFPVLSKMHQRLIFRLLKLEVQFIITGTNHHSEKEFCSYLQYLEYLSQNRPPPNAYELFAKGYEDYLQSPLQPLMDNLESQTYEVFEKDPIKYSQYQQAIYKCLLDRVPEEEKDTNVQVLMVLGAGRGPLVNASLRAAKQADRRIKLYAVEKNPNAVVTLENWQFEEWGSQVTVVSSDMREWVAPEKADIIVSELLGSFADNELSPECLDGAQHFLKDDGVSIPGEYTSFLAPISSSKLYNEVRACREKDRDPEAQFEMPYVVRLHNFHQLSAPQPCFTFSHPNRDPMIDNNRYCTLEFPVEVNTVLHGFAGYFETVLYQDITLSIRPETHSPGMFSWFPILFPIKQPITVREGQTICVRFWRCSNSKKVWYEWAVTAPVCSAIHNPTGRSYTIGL
T1 sequence (O14744 whole entry): as above
T1 sequence (Q9BQA1 whole entry, further chain): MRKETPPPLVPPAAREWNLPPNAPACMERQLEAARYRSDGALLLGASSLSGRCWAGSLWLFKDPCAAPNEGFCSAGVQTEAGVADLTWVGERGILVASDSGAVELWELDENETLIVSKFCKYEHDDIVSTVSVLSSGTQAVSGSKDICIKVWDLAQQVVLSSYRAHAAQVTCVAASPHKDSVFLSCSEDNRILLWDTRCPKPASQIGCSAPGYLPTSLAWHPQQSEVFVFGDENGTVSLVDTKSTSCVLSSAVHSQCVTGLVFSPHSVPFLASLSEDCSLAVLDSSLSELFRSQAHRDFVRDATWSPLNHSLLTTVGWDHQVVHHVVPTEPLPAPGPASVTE
Sequence of Protein arginine N-methyltransferase 1 (Q99873 whole entry): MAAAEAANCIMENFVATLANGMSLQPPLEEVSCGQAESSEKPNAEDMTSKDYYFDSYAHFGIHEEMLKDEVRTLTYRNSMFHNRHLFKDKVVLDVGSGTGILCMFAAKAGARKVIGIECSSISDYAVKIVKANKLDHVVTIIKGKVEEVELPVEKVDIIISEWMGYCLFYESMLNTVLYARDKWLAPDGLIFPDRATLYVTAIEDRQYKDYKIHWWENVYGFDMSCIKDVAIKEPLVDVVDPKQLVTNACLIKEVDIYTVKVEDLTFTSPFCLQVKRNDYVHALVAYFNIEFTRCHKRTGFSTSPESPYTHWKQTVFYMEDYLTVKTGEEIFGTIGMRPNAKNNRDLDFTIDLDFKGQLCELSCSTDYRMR

Molecule `O=C(CCN1CCc2ccccc2C1)Nc1cccc2ncccc12` has an IC50 (PRMT5/MEP50 complex [1]) greater than 100 µM.
Work on `O=C(CCN1CCc2ccccc2C1)NNC(=O)c1ccccc1` yielded an IC50 (PRMT5/MEP50 complex [1]) of 72.7 µM.
`N#Cc1c(Br)cccc1NC(=O)CCN1CCc2ccccc2C1` gave an IC50 (PRMT5/MEP50 complex [1]) of 2.71 µM, an IC50 [2] greater than 200 µM and an IC50 [3] greater than 200 µM. For the same molecule, the inhibition [4] was “Active”, the IC50 (MV4-11) was 12.5 µM and the IC50 (Pfeiffer) was 11.1 µM. The IC50 (SUD4) was 16.4 µM, the IC50 (KARPAS-422 [5]) was 9.1 µM and the inhibition [6] was “Dose-dependent effect”. For the same molecule, the inhibition [7] was “inactive”, the viability at 4 µM (KARPAS-422 [8]) was 90.5% and the Activity (KARPAS-422 [9]) was 4.66%. The Activity (KARPAS-422 [10]) was 2.35%, the viability at 8 µM (KARPAS-422 [11]) was 88.1% and the Activity (KARPAS-422 [12]) was 7.89%. For the same molecule, the Activity (KARPAS-422 [13]) was 2.93%, the viability at 16 µM (KARPAS-422 [14]) was 66.3% and the Activity (KARPAS-422 [15]) was 23.1%. For the same molecule, the Activity (KARPAS-422 [16]) was 8.76%, the Activity (KARPAS-422 [17]) was 44.75% and the Activity (KARPAS-422 [18]) was 50.53%. The Activity (KARPAS-422 [19]) was 54.34%, the Activity (KARPAS-422 [20]) was “Dose-dependent effect” and the Activity (KARPAS-422 [21]) was “Dose-dependent effect”. The Kd (PRMT5/MEP50 complex [22]) was 10.8 µM, the inhibition [23] was “Active” and the Activity (KARPAS-422 [24]) was 41.52%. The Activity (KARPAS-422 [25]) was 37.72%, the Activity (KARPAS-422 [26]) was 36.18% and the Activity (KARPAS-422 [27]) was 13.73%. For the same molecule, the Activity (KARPAS-422 [28]) was 11.75% and the Activity (KARPAS-422 [29]) was 9.48%.
For `Cc1cccc(NC(=O)CCN2CCc3ccccc3C2)c1`, the IC50 (PRMT5/MEP50 complex [1]) was greater than 100 µM.
For `COC(=O)c1cc(F)c(F)cc1NC(=O)CCN1CCc2ccccc2C1`, the IC50 (PRMT5/MEP50 complex [1]) was greater than 100 µM.
Work on `Cc1ccc(NC(=O)CCN2CCc3ccccc3C2)cc1` yielded an IC50 (PRMT5/MEP50 complex [1]) greater than 100 µM.
Work on `O=C(CCN1CCc2ccccc2C1)Nc1ccc(Oc2ccccc2)cc1` yielded an IC50 (PRMT5/MEP50 complex [1]) greater than 100 µM.
With `O=C(CCN1CCc2ccccc2C1)Nc1cccc(Br)c1` the IC50 (PRMT5/MEP50 complex [1]) was 18.1 µM.
With `O=C(CCN1CCc2ccccc2C1)Nc1nccc(C(F)(F)F)n1` the IC50 (PRMT5/MEP50 complex [1]) was 69.9 µM.
In the case of `COC(=O)c1ccccc1NC(=O)CCCN1CCc2ccccc2C1`, the IC50 (PRMT5/MEP50 complex [1]) is reported as 87.9 µM.
Work on `COC(=O)c1ccccc1NC(=O)CN1CCc2ccccc2C1` yielded an IC50 (PRMT5/MEP50 complex [1]) of 60 µM.
`O=C(CCN1CCc2ccccc2C1)Nc1cccc(OC(F)(F)F)c1` gave an IC50 (PRMT5/MEP50 complex [1]) of 63 µM.
In the case of `Cc1cc([N+](=O)[O-])ccc1NC(=O)CCN1CCc2ccccc2C1`, the IC50 (PRMT5/MEP50 complex [1]) is reported as greater than 100 µM.
In the case of `Nc1ncnc2c1ncn2[C@@H]1O/C(=C\[C@@H](N)CC[C@H](N)C(=O)O)[C@@H](O)[C@H]1O`, the IC50 [30] is reported as 0.035 µM.
